Assay results reported in publication PMC8161485 (ACS Central Science, 2021).

Target: T1, P450BM3 variant FL#62 (Priestia megaterium, UniProt P14779, A181T/A185V/A198V/A291V/A83V/E253G/F206C/F82S/F88A/H237Q/L354V/P143S/R256S/S227R/T176I/V79A)
T1 sequence (P14779 1-1049 V79A/F82S/A83V/F88A/P143S/T176I/A181T/A185V/A198V/F206C/S227R/H237Q/E253G/R256S/A291V/L354V): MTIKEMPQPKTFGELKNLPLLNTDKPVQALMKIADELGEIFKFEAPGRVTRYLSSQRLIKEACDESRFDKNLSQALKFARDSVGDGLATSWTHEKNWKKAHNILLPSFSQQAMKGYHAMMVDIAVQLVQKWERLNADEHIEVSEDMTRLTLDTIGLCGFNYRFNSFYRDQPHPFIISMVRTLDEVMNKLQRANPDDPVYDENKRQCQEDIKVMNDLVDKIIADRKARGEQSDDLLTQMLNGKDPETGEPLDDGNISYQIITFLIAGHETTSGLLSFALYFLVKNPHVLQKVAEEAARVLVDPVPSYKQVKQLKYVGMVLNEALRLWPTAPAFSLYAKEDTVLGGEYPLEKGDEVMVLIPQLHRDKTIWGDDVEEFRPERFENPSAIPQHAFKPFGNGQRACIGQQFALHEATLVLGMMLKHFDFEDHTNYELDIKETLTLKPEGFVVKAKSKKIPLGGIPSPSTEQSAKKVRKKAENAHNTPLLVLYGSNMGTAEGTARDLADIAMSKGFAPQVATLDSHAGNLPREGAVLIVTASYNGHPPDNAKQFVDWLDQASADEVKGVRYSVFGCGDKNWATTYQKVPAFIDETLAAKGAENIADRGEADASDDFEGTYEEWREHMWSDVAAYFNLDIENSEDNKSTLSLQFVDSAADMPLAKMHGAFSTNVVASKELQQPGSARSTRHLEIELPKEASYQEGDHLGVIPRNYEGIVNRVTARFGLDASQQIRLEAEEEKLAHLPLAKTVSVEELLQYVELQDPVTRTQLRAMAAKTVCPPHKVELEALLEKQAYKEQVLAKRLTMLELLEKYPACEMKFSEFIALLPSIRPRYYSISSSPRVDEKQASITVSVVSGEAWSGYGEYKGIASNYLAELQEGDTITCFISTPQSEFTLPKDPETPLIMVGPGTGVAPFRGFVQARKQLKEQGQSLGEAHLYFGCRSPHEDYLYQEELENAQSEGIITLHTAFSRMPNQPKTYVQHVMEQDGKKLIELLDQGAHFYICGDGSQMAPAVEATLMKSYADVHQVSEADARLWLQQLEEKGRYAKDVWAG
Assay: Heme spin shift binding of MCL to P450 variant FL#62
Parameters: species or system Bacillus megaterium
Summary of the method: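 Purified P450 (3 μM) in 50 mM potassium phosphate, pH 8.0, titrated with test compound (5–2000 μM) from a 50 mM ethanol stock. A difference spectrum (350–500 nm) was taken at each step. Absorbance change at 390/420 nm (high/low spin) was plotted against concentration, with KD from a nonlinear 1:1 binding fit. At least triplicate, room temperature.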

C=C1C(=O)O[C@H]2[C@H]1CCC(C)=C1CC[C@@](C)(O)[C@@H]12 [MCL, micheliolide] showed a Kd of 61 ± 3 µM.
